Assays:
Cavia porcellus [1] = organism: Cavia porcellus; assay: (§1) Increase in the coronary blood flow (CBF) was determined in isolated guinea pig heart at a dose of 100 ug/heart; type: functional, Artery
In short: (§2)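 Hartley guinea pig hearts perfused by the Langendorff method with modified Locke-Ringer solution containing defibrinated rabbit blood, at 40 cm H2O and 29 ± 1 °C. Compounds in saline injected into the aortic cannula at 3, 10, 30 or 100 μg/heart. Coronary flow measured by drop counter; graded by the lowest dose giving an increase of at least 0.5 mL/min.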

Canis familiaris [2] = organism: Canis familiaris; assay: Antihypertensive activity expressed as the ratio of the potency evaluated by increased vertebral blood flow (VBF) to that of diltiazem.; type: functional, Canis lupus familiaris
In short: (§3)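 Anesthetized dogs; compounds given intraarterially. Vertebral blood flow recorded, and a dose-response curve built from peak responses. Potency given as ratio to diltiazem, calculated from the dose-response curves. Half duration is the time, in minutes, that blood flow stays at one-half of the maximum change.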

Canis familiaris [3] = assay: Antihypertensive activity by the increase in the vertebral blood flow in anesthetized dogs expressed as duration of half of the maximum change in blood flow.; type: functional, Canis lupus familiaris; in short: as §3
Rattus norvegicus [4] = assay: Hypotensive activity in SHR (spontaneously hypertensive rats) expressed as change in blood pressure(mmHg) after 4 hr dosing at a concentration of 100 mg/kg; type: functional
In short: (§4)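 Male spontaneously hypertensive rats, fasted 20 h. Compounds dissolved in deionized water and given orally (30 mg/kg; some at 100 mg/kg). Blood pressure measured by tail-cuff in conscious animals. Change (mmHg) taken from the predosing value at 1 and 4 h, or 1 and 5 h, after dosing. N = 3-6.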

Cavia porcellus [5] = organism: Cavia porcellus; assay: as §1; type: functional; in short: as §2
Rattus norvegicus [6] = assay: Change in blood pressure in spontaneously hypertensive rats 1 hr following 30 mg/kg p.o.; type: functional; conditions: route oral; in short: as §4
Rattus norvegicus [7] = assay: Hypotensive activity in SHR (spontaneously hypertensive rats) expressed as change in blood pressure(mmHg) after 4 hr dosing at a concentration of 30 mg/kg; type: functional; in short: as §4
Cavia porcellus [8] = organism: Cavia porcellus; assay: Increase in the coronary blood flow (CBF) was determined in isolated guinea pig heart at a dose of 30 ug/heart; type: functional, Artery; in short: as §2
Rattus norvegicus [9] = assay: Hypotensive activity in SHR (spontaneously hypertensive rats) expressed as change in blood pressure(mmHg) after 5 hr dosing at a concentration of 30 mg/kg; type: functional; in short: as §4
Rattus norvegicus [10] = assay: Hypotensive activity in SHR (spontaneously hypertensive rats) expressed as change in blood pressure(mmHg) after 1 hr dosing at a concentration of 30 mg/kg; type: functional; in short: as §4

SMILES	Increase in CBF (Cavia porcellus [1]) [mL/min]	Potency ratio (Canis familiaris [2])	Half duration (Canis familiaris [3]) [min]	Change in blood pressure (Rattus norvegicus [4]) [delta mmHg]	Increase in CBF (Cavia porcellus [5]) [mL/min]	Change in blood pressure (Rattus norvegicus [6]) [delta mmHg]	Change in blood pressure (Rattus norvegicus [7]) [delta mmHg]	Increase in CBF (Cavia porcellus [8]) [mL/min]	Change in blood pressure (Rattus norvegicus [9]) [delta mmHg]	Change in blood pressure (Rattus norvegicus [10]) [delta mmHg]
CCOC(=O)OC1C(=O)N(CCN(C)C)c2ccc(Cl)cc2SC1c1ccc(OC)cc1 (configuration not stated)	>0.5	0.29	44	–	–	–	–	–	–	–
COc1ccc(C2Sc3cc(Cl)ccc3N(CCN(C)C)C(=O)C2OC=O)cc1 (single isomer, unassigned; (+))	–	0.73	44	-72.7	>0.5	-60	–	–	–	–
CSc1ccc(C2Sc3cc(Cl)ccc3N(CCN(C)C)C(=O)C2OC(C)=O)cc1 (configuration not stated)	>0.5	0.21	37	–	–	–	–	–	–	–
COc1ccc(C2Sc3c(Cl)cccc3N(CCN(C)C)C(=O)C2O)cc1 (stereo in doubt; (+)-16m)	–	1.25	46	–	–	-46.7	-30	>0.5	–	–
COc1ccc(C2Sc3cccc(Cl)c3N(CCN(C)C)C(=O)C2O)cc1.Cl (configuration not stated)	>0.5	0.2	33	–	–	-31.7	-26	–	–	–
COc1ccc(C2Sc3c(ccc(Cl)c3Cl)N(CCN(C)C)C(=O)C2O)cc1.Cl (configuration not stated)	–	0.62	80	–	–	–	–	>0.5	–	–
COc1ccc(C2Sc3cc(Cl)ccc3N(CCN(C)C)C(=O)C2OCc2ccc([N+](=O)[O-])cc2)cc1 (single isomer, unassigned; (+))	–	0.58	–	–	>0.5	-11.5	–	–	-8.8	–
COc1ccc(C2Sc3c(Cl)cccc3N(CCN(C)C)C(=O)C2OC(C)=O)cc1.Cl (stereo in doubt; 2cc)	–	0.75	72	–	–	–	–	>0.5	–	–
C=CCN(C)CCN1C(=O)C(OC(C)=O)C(c2ccc(OC)cc2)Sc2cc(Cl)ccc21 (configuration not stated)	–	1	37	–	>0.5	-29	–	–	-17	–
CSc1ccc(C2Sc3cc(Cl)ccc3N(CCN(C)C)C(=O)C2O)cc1 (configuration not stated)	>0.5	0.09	35	–	–	–	–	–	–	–
CCC(=O)OC1C(=O)N(CCN(C)C)c2ccc(Cl)cc2SC1c1ccc(OC)cc1 (single isomer, unassigned; (+))	–	1.45	64	-60.7	–	-67.7	–	>0.5	–	–
CCN(C)CCN1C(=O)C(OC(C)=O)C(c2ccc(OC)cc2)Sc2cc(Cl)ccc21 (single isomer, unassigned; (+))	–	0.9	46	–	>0.5	-55.5	–	–	-22.3	–
CCCN(C)CCN1C(=O)C(OC(C)=O)C(c2ccc(OC)cc2)Sc2cc(Cl)ccc21 (configuration not stated)	–	0.5	47	–	>0.5	–	-9	–	–	-16
CCCCNC(=O)OC1C(=O)N(CCN(C)C)c2ccc(Cl)cc2SC1c1ccc(OC)cc1 (configuration not stated)	–	0.31	76	–	–	–	–	>0.5	–	–
CCCCNC(=O)OC1C(=O)N(CCN(C)C)c2ccc(F)cc2SC1c1ccc(OC)cc1 (configuration not stated)	–	0.16	58	–	–	–	–	>0.5	–	–
COc1ccc(C2Sc3cc(Cl)ccc3N(CCN(C)C)C(=O)C2OC)cc1 (single isomer, unassigned; (+))	–	0.58	47	–	–	-76.8	–	–	-56.5	–
COc1ccc(C2Sc3c(Cl)cccc3N(CCN(C)C)C(=O)C2O)cc1.Cl (configuration not stated)	–	0.91	52	–	–	–	–	>0.5	–	–
COc1ccc([C@@H]2Sc3ccccc3N(CCN(C)C)C(=O)[C@@H]2OC(C)=O)cc1 [DILTIAZEM]	–	1	53	–	–	-34	-15	>0.5	–	–

Reference: ChEMBL document CHEMBL1125917, “Synthesis of halogen-substituted 1,5-benzothiazepine derivatives and their vasodilating and hypotensive activities” (1991)
